The record followed here is ChEMBL document CHEMBL1147829, “4-(Aminoalkylamino)-3-benzimidazole-quinolinones as potent CHK-1 inhibitors” (Bioorg Med Chem Lett, 2006).

pEC50, pIC50: −log10 of the molar value. Calls of active or inactive are those of the source. No cut-off for these calls is given here.

In one test the test system is MDA-MB-435. Put plainly: Cytotoxicity against human MDA-MB-435 cells in presence of camptothecin. The test is classed as functional, cell-based. The gist of the method: (§1)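 MDA-MB-435 cells seeded at 5×10³ per well and allowed 4 h at 37 °C under 5% CO₂. They were then exposed to the agent alone or combined with camptothecin, with DMSO as vehicle control, for 48 h. MTS was developed 4 h and read at 490 nm with medium-only background subtracted. Percent was calculated relative to DMSO-treated cells.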
Consider `O=c1[nH]c2ccc(Cl)cc2c(N[C@@H]2CN3CCC2CC3)c1-c1nc2ccccc2[nH]1`, for which the outcome was Active.

A further test relates to MDA-MB-435. The experiment in a line: Cytotoxicity against human MDA-MB-435 cells. Format: functional, cell-based. The gist of the method: as §1
Compound `O=c1[nH]c2ccc(Cl)cc2c(N[C@@H]2CN3CCC2CC3)c1-c1nc2ccccc2[nH]1` gave a pEC50 of 7.10.

A further test deals with T1, Serine/threonine-protein kinase Chk1 (Homo sapiens, UniProt O14757).
T1 sequence (O14757 whole entry): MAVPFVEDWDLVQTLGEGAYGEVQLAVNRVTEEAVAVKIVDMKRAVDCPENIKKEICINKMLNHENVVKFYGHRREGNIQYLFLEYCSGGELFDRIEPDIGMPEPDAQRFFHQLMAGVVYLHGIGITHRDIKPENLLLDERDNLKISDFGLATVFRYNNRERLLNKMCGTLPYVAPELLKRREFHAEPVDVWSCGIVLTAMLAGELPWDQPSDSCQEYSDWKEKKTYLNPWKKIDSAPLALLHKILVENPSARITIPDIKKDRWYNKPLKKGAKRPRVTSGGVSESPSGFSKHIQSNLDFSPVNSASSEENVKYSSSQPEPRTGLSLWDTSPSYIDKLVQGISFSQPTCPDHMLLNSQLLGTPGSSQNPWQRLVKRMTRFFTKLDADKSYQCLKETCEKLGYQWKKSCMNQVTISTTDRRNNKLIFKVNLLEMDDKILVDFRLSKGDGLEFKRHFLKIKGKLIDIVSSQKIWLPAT
Put plainly: Inhibition of CHK1.
The compound `O=c1[nH]c2ccc(Cl)cc2c(NC2CCNCC2)c1-c1nc2ccccc2[nH]1` had a pIC50 of 8.48. Same read-out and setting: for `Cc1cccc2c(N[C@@H]3CN4CCC3CC4)c(-c3nc4ccccc4[nH]3)c(O)nc12` the value was 6.86; for `Oc1nc2ccc(Cl)cc2c(NC2CCCNC2)c1-c1nc2ccccc2[nH]1` (stereo unspecified), 8.98; for `CCN(CC)c1c(-c2nc3ccccc3[nH]2)c(=O)[nH]c2ccccc12`, below 4.52.

With `O=c1[nH]c2ccccc2c(O)c1-c1nc2ccccc2[nH]1`, the pIC50 is 5.53. Take `Cc1ccc2[nH]c(=O)c(-c3nc4ccccc4[nH]3)c(NC3CCCNC3)c2c1` (stereo unspecified): the negative logarithm of the IC50 (pIC50) is 8.85. Compared with the last compound, the pIC50 is 3.32 log units higher.

`Cc1ccc2nc(O)c(-c3nc4ccccc4[nH]3)c(NC3CCNCC3)c2c1` had a pIC50 of 8.48. Against the preceding compound, the pIC50 is 0.37 log units lower.

For `O=c1[nH]c2ccccc2c(N[C@@H]2CN3CCC2CC3)c1-c1nc2ccccc2[nH]1`, the pIC50 is 8.12. Compared with the last compound, the pIC50 is 0.36 log units lower. The same measure, in the same setting: for `O=c1[nH]c2ccccc2c(N[C@H]2CN3CCC2CC3)c1-c1nc2ccccc2[nH]1` the value was 6.32; for `Oc1nc2ccc(Cl)cc2c(N[C@H]2CCNC2)c1-c1nc2ccccc2[nH]1`, 9.30. On the same count and under the same terms, for `O=c1[nH]c2ccc(Cl)c(Cl)c2c(N[C@@H]2CN3CCC2CC3)c1-c1nc2ccccc2[nH]1` the value was 7.66; for `Cc1ccc2nc(O)c(-c3nc4ccccc4[nH]3)c(N[C@@H]3CN4CCC3CC4)c2c1`, 9.46. Same read-out and setting: the result for `Nc1c(-c2nc3ccccc3[nH]2)c(=O)[nH]c2ccccc12` reads 6.14; that for `O=c1[nH]c2ccc(Cl)cc2c(N[C@@H]2CCNC2)c1-c1nc2ccccc2[nH]1`, 8.14.
